Data reported in ChEMBL document CHEMBL2375271, “Antiproliferative Homoisoflavonoids and Bufatrienolides from Urginea depressa” (J Nat Prod, 2013).

Experiments:
[1] = Cytotoxicity against human H522-T1 cells assessed as growth inhibition after 96 hrs by CellTiter-Glo luminescence assay; type: functional, cell-based; details: H522-T1, 96 h
Summary of the method: (§1)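 Antiproliferative activity was determined against the A2058 melanoma and H522-T1 lung cancer cell lines.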

A2780 [2] = assay: Cytotoxicity against human A2780 cells assessed as growth inhibition; type: functional, cell-based
Summary of the method: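 Drug-sensitive A2780 human ovarian cancer cell line; antiproliferative activity determined per a previously described protocol.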

A2058 [3] = assay: Cytotoxicity against human A2058 cells assessed as growth inhibition after 96 hrs by CellTiter-Glo luminescence assay; type: functional, cell-based; details: A2058, 96 h; summary of the method: as §1
A2780 [4] = assay: Selectivity ratio of IC50 for human A2780 cells to IC50 for human H522-T1 cells; type: functional
A2058 [5] = assay: Selectivity ratio of IC50 for human A2780 cells to IC50 for human A2058 cells; type: functional

| Structure (SMILES) | IC50 [1] [nM] | IC50 (A2780 [2]) [nM] | IC50 (A2058 [3]) [nM] | Ratio IC50 (A2780 [4]) | Ratio IC50 (A2058 [5]) |
| --- | --- | --- | --- | --- | --- |
| C[C@@H]1O[C@@H](O[C@H]2[C@@H](O)[C@H](O[C@@H]3C=C4CC[C@@H]5[C@H](CC[C@]6(C)[C@@H](c7ccc(=O)oc7)CC[C@]56O)[C@@]4(C=O)CC3)O[C@@H](C)[C@@H]2O[C@@H]2O[C@H](CO)[C@@H](O)[C@H](O)[C@H]2O)[C@H](O)[C@H](O)[C@H]1O | 51 | 41 | 76 | – | – |
| COc1ccc(C[C@H]2COc3cc(OC)c(OC)c(OC)c3C2=O)cc1 | 740 | 1350 | 690 | – | – |
| CC[C@]1(O)C[C@@H]2CN(CCc3c([nH]c4ccccc34)[C@@](C(=O)OC)(c3cc4c(cc3OC)N(C)[C@H]3[C@@](O)(C(=O)OC)[C@H](OC(C)=O)[C@]5(CC)C=CCN6CC[C@]43[C@@H]65)C2)C1 [VINBLASTINE] | 5.2 | – | 3.7 | – | – |
| COc1ccc(C[C@@]2(O)COc3cc(OC)c(OC)c(OC)c3C2=O)cc1 | 71 | 320 | 68 | 5 | 5 |
| C[C@]12CC[C@H]3[C@@H](CCC4=C[C@@H](O[C@@H]5O[C@H](CO)[C@@H](O)[C@H](O)[C@H]5O)CC[C@@]43C=O)[C@@]1(O)CC[C@@H]2c1ccc(=O)oc1 | 34 | 24 | 48 | – | – |
| COc1cc2c(c(OC)c1OC)C(=O)[C@@](O)(Cc1ccc3c(c1)OCO3)CO2 [URGINEANIN D] | 430 | 350 | 380 | – | – |
| CC(=O)O[C@@H]1C[C@]2(O)[C@@H]3CCC4=C[C@@H](O[C@@H]5O[C@H](CO)[C@@H](O)[C@H](O)[C@H]5O)CC[C@]4(C=O)[C@H]3CC[C@]2(C)[C@H]1c1ccc(=O)oc1 | 44 | 11 | 60 | – | – |
| COc1ccc(C[C@H]2COc3cc(O)cc(O)c3C2=O)cc1 | > 10000 | 23000 | > 10000 | – | – |
| C[C@@H]1O[C@@H](O[C@H]2[C@@H](O)[C@H](O[C@@H]3C=C4CC[C@@H]5[C@H](CC[C@]6(C)[C@@H](c7ccc(=O)oc7)CC[C@]56O)[C@@]4(C)CC3)O[C@@H](C)[C@@H]2O[C@@H]2O[C@H](CO)[C@@H](O)[C@H](O)[C@H]2O)[C@H](O)[C@H](O)[C@H]1O | 110 | 111 | 180 | – | – |
| COc1cc2c(c(OC)c1OC)C(=O)[C@@H](Cc1ccc3c(c1)OCO3)CO2 [URGINEANIN E] | > 10000 | 1440 | > 10000 | – | – |
| COc1cc2c(c(OC)c1OC)C(=O)[C@@](O)(Cc1ccc(O)cc1)CO2 | 6780 | 3400 | > 10000 | – | – |
